Measurements from ChEMBL document CHEMBL1153932, “Hybrid alpha-bromoacryloylamido chalcones. Design, synthesis and biological evaluation” (Bioorg Med Chem Lett, 2009).
The source made the active and inactive calls. No cut-off for these calls is given here.

Assays:
CCRF-CEM = assay: Antiproliferative activity against human CEM cells after 48 hrs by Coulter counting analysis; assay type: cell-based
K562 [1] = assay: Induction of apoptosis in human K562 cells assessed as phosphatidylserine externalization up to 3 uM after 24 hrs using annexin-V-FITC staining by flow cytometry; assay type: functional, cell-based
L1210 = assay: Antiproliferative activity against mouse L1210 cells after 48 hrs by Coulter counting analysis; assay type: functional, cell-based; settings: L1210, 48 h
FM3A = assay: Antiproliferative activity against mouse FM3A cells after 48 hrs by Coulter counting analysis; assay type: functional, cell-based
MOLT-4 = assay: Antiproliferative activity against human MOLT4 cells after 48 hrs by Coulter counting analysis; assay type: functional, cell-based; settings: MOLT-4, 48 h
HeLa = assay: Antiproliferative activity against human HeLa cells after 48 hrs by Coulter counting analysis; assay type: functional, cell-based
K562 [2] = assay: Induction of apoptosis in human K562 cells assessed as phosphatidylserine externalization up to 3 uM after 48 hrs using annexin-V-FITC staining by flow cytometry; assay type: functional, cell-based
K562 [3] = assay: Induction of apoptosis in human K562 cells assessed as caspase 3 activation at 1.25 uM after 24 hrs by flow cytometry; assay type: functional, cell-based
Outline: (§1)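 K562 cells were treated with compound for 24 h and 48 h, then harvested. Cells were stained with a FITC-conjugated monoclonal antibody against the active fragment of human caspase-3 and analysed by flow cytometry against untreated controls.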

K562 [4] = assay: Induction of apoptosis in human K562 cells assessed as caspase 3 activation at 0.6 uM after 48 hrs by flow cytometry; assay type: functional, cell-based; outline: as §1
K562 [5] = assay: Cell cycle arrest in human K562 cells assessed as accumulation at subG1 phase at IC75 after 72 hrs using propidium iodide staining by flow cytometry; assay type: functional
Outline: (§2)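 K562 cells were cultured 72 h with or without compound, then stained with propidium iodide and analysed by flow cytometry. The proportions of cells in sub-G1, G0–G1, S and G2-M were read from DNA histograms and compared with untreated controls.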

K562 [6] = assay: Induction of apoptosis in human K562 cells assessed as caspase 3 activation at 1.25 uM after 48 hrs by flow cytometry; assay type: functional, cell-based; outline: as §1
[7] = Inhibition of bovine brain tubulin polymerization; set-up: species or system Bos taurus
K562 [8] = assay: Cell cycle arrest in human K562 cells assessed as accumulation at G2-M phase at IC75 after 72 hrs using propidium iodide staining by flow cytometry; assay type: functional; outline: as §2
K562 [9] = assay: Antiproliferative activity against human K562 cells after 48 hrs by Coulter counting analysis; assay type: functional, cell-based; settings: K562, 48 h
K562 [10] = assay: Cell cycle arrest in human K562 cells assessed as accumulation at G0-G1 phase at IC75 after 72 hrs using propidium iodide staining by flow cytometry; assay type: functional; outline: as §2
K562 [11] = assay: Cell cycle arrest in human K562 cells assessed as accumulation at S phase at IC75 after 72 hrs using propidium iodide staining by flow cytometry; assay type: functional; outline: as §2
[12] = Solubility of the compound; assay type: physicochemical
K562 [13] = assay: Induction of apoptosis in human K562 cells assessed as caspase 3 activation at 0.6 uM after 24 hrs by flow cytometry; assay type: functional, cell-based; outline: as §1
K562 [14] = assay: Induction of apoptosis in human K562 cells assessed as increase in mitochondrial mass at […] after 48 hrs using 10-N-nonyl acridine orange staining by flow cytometry; assay type: functional, cell-based
K562 [15] = assay: Induction of apoptosis in human K562 cells assessed as phosphatidylserine externalization at 0.2 uM after 3 days using annexin-V-FITC staining by flow cytometry; assay type: functional, cell-based

In the case of `C=C(Br)C(=O)Nc1ccc(C(=O)/C=C/c2ccc(N(C)C)cc2)cc1`, the IC50 (CCRF-CEM) is reported as 1500 nM, the Activity (K562 [1]) is reported as “Active” and the IC50 (L1210) is reported as 1900 nM. For the same compound, the IC50 (FM3A) was 2800 nM, the IC50 (MOLT-4) was 1300 nM and the IC50 (HeLa) was 610 nM. For the same compound, the Activity (K562 [2]) was “Active”.
For `C=C(Br)C(=O)Nc1ccc(/C=C/C(=O)c2ccc(OCC)cc2)cc1`, the Activity (K562 [3]) was “Active”, the IC50 (CCRF-CEM) was 750 nM and the Activity (K562 [4]) was “Active”. For the same compound, the Activity (K562 [5]) was 52.3%, the Activity (K562 [6]) was “Active” and the IC50 [7] was over 40000 nM. It also gave an Activity (K562 [8]) of 11.6%, an IC75 (K562 [9]) of 850 nM and an Activity (K562 [10]) of 16.5%. For the same compound, the IC50 (L1210) was 240 nM, the Activity (K562 [11]) was 19.6% and the solubility [12] was “Insoluble”. For the same compound, the IC50 (FM3A) was 680 nM, the Activity (K562 [13]) was “Active” and the IC50 (MOLT-4) was 610 nM. The IC50 (HeLa) was 750 nM and the Activity (K562 [14]) was “Active”.
In the case of `C=C(Br)C(=O)Nc1ccc(C(=O)/C=C/c2ccc(OC)c(OC)c2OC)cc1`, the IC50 (CCRF-CEM) is reported as 840 nM, the Activity (K562 [5]) is reported as 57.8% and the IC50 [7] is reported as over 40000 nM. For the same compound, the Activity (K562 [8]) was 13.6%, the IC50 (K562 [9]) was 200 nM and the IC75 (K562 [9]) was 710 nM. It also gave an Activity (K562 [10]) of 13.7%, an IC50 (L1210) of 630 nM and an Activity (K562 [11]) of 14.9%. For the same compound, the solubility [12] was “Insoluble”, the IC50 (FM3A) was 530 nM and the IC50 (MOLT-4) was 680 nM. The IC50 (HeLa) was 510 nM and the Activity (K562 [15]) was “Active”.
